An excerpt weighted towards active compounds, which were near 1.7% of everything screened.
IDE cell inh = human IDE inhibitors in live cells, primary screen, fluorescence polarization, HEK cells, FAbetaB substrate. 320,000 tested, 0.41% active. Insulin-degrading enzyme (Homo sapiens), P14735. inhibition, % at 5.59 µM. FAbetaB cleavage;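 active means percent inhibition above the average of all tested compounds plus 3 SD, set per screening campaign, cut at about 16% in these data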;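 further: IDE supplied by intact live HEK cells; FP after avidin binding of uncleaved biotin substrate so inhibition keeps polarization high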
Target sequence (P14735 whole entry, looked up): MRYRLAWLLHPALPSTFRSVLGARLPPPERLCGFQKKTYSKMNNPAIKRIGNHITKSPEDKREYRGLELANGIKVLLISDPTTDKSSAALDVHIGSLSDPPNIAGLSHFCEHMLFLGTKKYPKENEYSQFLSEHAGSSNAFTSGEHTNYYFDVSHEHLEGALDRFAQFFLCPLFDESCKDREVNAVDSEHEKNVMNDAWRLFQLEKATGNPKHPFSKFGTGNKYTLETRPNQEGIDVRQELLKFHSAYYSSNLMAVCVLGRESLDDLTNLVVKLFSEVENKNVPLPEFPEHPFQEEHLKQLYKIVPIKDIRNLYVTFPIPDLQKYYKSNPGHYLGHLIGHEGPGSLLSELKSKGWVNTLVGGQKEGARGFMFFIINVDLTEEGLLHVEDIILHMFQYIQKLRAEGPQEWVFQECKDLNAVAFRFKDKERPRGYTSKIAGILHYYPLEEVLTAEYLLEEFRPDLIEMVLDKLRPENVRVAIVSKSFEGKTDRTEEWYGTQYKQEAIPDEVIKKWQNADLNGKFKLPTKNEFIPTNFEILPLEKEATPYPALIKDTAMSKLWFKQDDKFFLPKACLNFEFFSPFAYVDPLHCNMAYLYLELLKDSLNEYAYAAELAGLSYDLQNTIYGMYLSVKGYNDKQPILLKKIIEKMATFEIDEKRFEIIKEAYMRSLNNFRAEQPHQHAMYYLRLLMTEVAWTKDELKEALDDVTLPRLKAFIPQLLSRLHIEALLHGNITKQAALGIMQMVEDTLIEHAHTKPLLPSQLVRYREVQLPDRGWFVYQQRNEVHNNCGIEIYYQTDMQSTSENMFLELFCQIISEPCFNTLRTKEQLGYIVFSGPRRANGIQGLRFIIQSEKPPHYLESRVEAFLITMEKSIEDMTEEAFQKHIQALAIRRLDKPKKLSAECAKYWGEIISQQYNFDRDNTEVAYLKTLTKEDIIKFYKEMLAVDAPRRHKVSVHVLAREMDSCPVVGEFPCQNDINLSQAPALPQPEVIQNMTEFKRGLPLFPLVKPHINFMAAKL
IDE act = human IDE activators in live cells, primary screen, fluorescence polarization, HEK cells, FAbeta-B substrate; Insulin-degrading enzyme (Homo sapiens), P14735; FAbeta-B cleavage; 0% vehicle, 100% cell-free pure enzyme wells; activation, % at 5.96 µM; 340,000 tested, 0.073% active;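 active means activation above the mean of all tested compounds plus 3 SD, set per screening campaign, cut at about 17% in these data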
HNF4A DNA FP = change in binding of human HNF4A to DNA, primary screen, biochemical, fluorescence polarization, FITC-DNA | Hepatocyte nuclear factor 4-alpha (Homo sapiens), P41235 | 1 h | activity change, % at 10 µM | 360,000 tested, 0.3% active; in the data active means activity change above about 30%, passing the limit was not always enough
CSN deneddyl inh = inhibitors of CSN-mediated cullin deneddylation, primary screen, biochemical, fluorescence polarization, uHTS; COP9 signalosome complex subunit 5 (Homo sapiens), Q92905; Purified CSN, SCF-Nedd8-OG deneddylation; inhibition, % at 12.5 µM; 360,000 tested, 0.38% active;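 active means pattern-corrected inhibition above about 35%, with an unprinted fluorescence ratio check between 0.5 and 1.5, limit read from the data, passing the limit was not always enough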
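Material: purified human Csn5 enzyme expressed in HEK293T cells / Medium: Tris buffer pH 7.5, NaCl, DTT, Tween-20, trehalose, ovalbumin / Compound dosing: 12.5 µM single point / Schedule: 90 min incubation of compound, enzyme and substrate at room temperature / Signal: fluorescence polarization of the substrate / Control set: no-enzyme wells high, enzyme-with-substrate wells low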
TPT1 inhibitor = Candida albicans TPT1 enzyme inhibitors, primary screen, biochemical, fluorescence polarization; tRNA 2'-phosphotransferase TPT1 (Candida albicans SC5314); recombinant caTPT1, FP RNA substrate dephosphorylation; inhibition, % at 5 µM; 300,000 tested, 0.81% active; AID 1962, 2009;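 active means inhibition above the mean of all tested compounds plus 3 SD, set per screening campaign, cut at about 24% in these data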
Rpn11 block = Rpn11 (PSMD14) deubiquitinase inhibitors, primary screen, biochemical, fluorescence polarization, uHTS; human 26S proteasome, Ub4-pepOG fluorescence polarization; 20S core pre-blocked with epoxomicin; calls only at 20 µM; 360,000 tested, 0.59% active;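 active means inhibition at 20 µM, scaled to each plate's controls, above about 33%, limit read from the data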
TPT1 inh confirm = Candida albicans TPT1 inhibitors, confirmation, biochemical, fluorescence polarization, triplicate; 2,400 tested, 74% active; inhibition, % at 5 µM; shares compounds with TPT1 inhibitor; recombinant caTPT1, RNase T1 coupled;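 active means inhibition above the primary screen limit, the mean inhibition of all tested compounds plus 3 SD, cut at about 25% in these data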
RNase T1 counter = RNase T1 inhibitors, counter-screen for TPT1 inhibitor project, biochemical, fluorescence polarization; shares compounds with TPT1 inhibitor; RNase T1 cleavage, 1536-well; inhibition, % at 5 µM; 2,400 tested, 83% active; AID 2153, 2009;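 active means inhibition above the solvent-only control well mean plus 3 SD, limit set per screening run, cut at about 23% in these data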;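 further: inhibitors block cleavage so intact labeled substrate keeps polarization high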
Hits are given with their value; - = inactive; . = no result given; + = active, no number.

SMILES | IDE cell inh | IDE act | HNF4A DNA FP | CSN deneddyl inh | TPT1 inhibitor | Rpn11 block | TPT1 inh confirm | RNase T1 counter
Oc1c(/C=N/c2ccccn2)sc2ccccc12 | - | - | - | - | 45 | - | 57 | 67
CCOC(=O)C1C(=O)NC(SC)=C(C#N)C1c1ccccc1F (configuration not stated) | - | - | - | - | - | - | . | .
O=C(COc1ccccc1)c1cn(CC(=O)N2CCOCC2)c2ccccc12 | - | - | - | - | 27 | - | 26 | 37
CC(C)(C)c1ccc(/C=C/C(=O)N2CCCCC2)cc1 | . | - | - | - | . | - | . | .
COc1ccc(C(=O)c2sc3nc(-c4ccccc4)ccc3c2N)cc1OC | - | - | 69 | - | 91 | - | 88 | 94
CC1=C(C(=O)Nc2ccccc2)C(c2ccncc2)C(C#N)=C(SCC(=O)Nc2ccccc2)N1 (configuration not stated) | - | - | - | - | - | - | . | .
C#CCOCCOCCOCCNc1nc(N2CCN(C(=O)CCCCCCCCCCNC(=O)[C@H](CCCCN)n3cc(C)nn3)CC2)nc(N2CCN(C(=O)CCCCCCCCCCNC(=O)[C@H](CCCN=C(N)N)n3cc(C[C@@H](C)CC)nn3)CC2)n1 | - | . | . | . | - | . | . | .
O=C1N/C(=C/c2ccc(N3CCOCC3)o2)C(=O)N1c1cccc(Cl)c1 | - | - | - | - | 82 | + | 168 | 166
COc1ccc2[nH]c(=O)c(CN(Cc3nnnn3Cc3ccco3)C3CCCCC3)cc2c1 | - | - | - | - | - | - | . | .
O=c1oc2c(O)c(O)cc3c(=O)oc4c(O)c(O)cc1c4c23 | - | - | - | - | 81 | - | 92 | -
O=C(CCCCl)NC1=NN(c2ccccc2)C(=O)C1 | - | - | - | - | 35 | - | - | -
CCOC(=O)c1ccc(NS(=O)(=O)c2cnc[nH]2)cc1 | - | - | - | - | - | - | . | .
CCN(C(=O)COC(=O)COc1ccc2c(c1)CCC2)c1c(N)n(Cc2ccccc2)c(=O)[nH]c1=O | . | - | - | - | . | - | . | .
CCCn1c(/C=C/c2ccco2)nc2ccccc21 | - | - | - | - | 25 | - | 38 | 51
COC(=O)Nc1ccc(S(=O)(=O)N(CCO)CCO)cc1 | - | - | - | - | - | - | . | .
NC1=NC(=O)/C(=C/c2ccc(OCC(=O)O)cc2)S1 | . | - | - | - | . | - | . | .
CC1Cc2ccccc2N1Cc1nc2scc(-c3cccs3)c2c(=O)[nH]1 (configuration not stated) | - | - | - | - | - | - | . | .
COc1cccc(-c2ccc(SCC(=O)NCCc3ccccc3)nn2)c1 | - | - | - | - | 54 | - | - | -
CCc1nnc(SCC(=O)NCCC2=CCCCC2)nc1CC | - | - | - | - | - | - | . | .
COCc1c(C(=O)N/N=C(/C)c2cccs2)nnn1-c1nonc1N | - | - | - | - | - | - | . | .
COc1ccc(CNC(=O)CN(c2cccc(OC)c2)S(C)(=O)=O)cc1 | - | - | - | - | 76 | - | - | -
COc1ccc2[nH]cc(C=O)c2c1 | - | - | - | - | - | - | . | .
CC(C)Nc1oc(-c2cccc3ccccc23)nc1C#N | - | - | - | - | - | - | . | .
CCN(CC)c1ccc(/C=C(\C#N)c2ccccn2)cc1 | - | - | 88.6 | - | 135.1 | . | 123.7 | 129.5
Cc1ccccc1NC(=O)COc1coc(CN2CCCc3ccccc32)cc1=O | - | - | - | - | - | - | . | .
SMILES | IDE cell inh | IDE act | HNF4A DNA FP | CSN deneddyl inh | TPT1 inhibitor | Rpn11 block | TPT1 inh confirm | RNase T1 counter
O=C(c1ccccn1)N(CC1CCCO1)C1(C(=O)NC2CCCCC2)CCCCC1 (configuration not stated) | - | - | - | - | - | - | . | .
NC(=O)c1cccc(CC(=O)c2ccccc2)c1 | - | - | - | - | 74 | - | - | -
Cc1sc2nc(CSc3nc4ccccc4s3)[nH]c(=O)c2c1C | - | . | . | . | 42 | . | 52 | 64
O=C(NNS(=O)(=O)c1ccccc1)c1ccc(S(=O)(=O)N2CCCCC2)cc1 | - | - | - | - | 40.2 | - | - | -
Cc1c(NC(=O)Nc2cccc(C#N)c2)c(=O)n(-c2ccccc2)n1C | - | - | - | - | - | - | . | .
COc1ccc(N(C(=O)c2cccnc2)S(=O)(=O)c2cccc([N+](=O)[O-])c2)cc1 | - | - | - | - | 68 | - | - | -
Cc1ccc2nc(/C(C#N)=C/c3ccc(-c4cccc([N+](=O)[O-])c4)o3)[nH]c2c1 | - | - | - | - | 76 | - | 65 | 74
Cc1ccc2nc(N/N=C\c3ccc([N+](=O)[O-])o3)nc(-c3ccccc3)c2c1 | - | - | - | - | 52 | - | 49 | 44
COc1ccc(/C(O)=C2/C(=O)C(=O)N(c3ncccn3)C2c2ccc(OC)cc2)cc1 (configuration not stated) | - | - | - | - | - | - | . | .
CC[C@@H]1C=C(C(=O)O)[C@H](c2ccc(F)cc2)N1S(=O)(=O)c1ccc(C)cc1 | - | - | - | - | . | - | . | .
CC(C(=O)O)N1C(=O)CSc2ncccc21 (configuration not stated) | - | - | - | - | - | - | . | .
COc1nn(-c2nc(-c3ccccc3)cc(C(F)(F)F)n2)cc1[N+](=O)[O-] | - | - | - | - | 55 | - | - | -
CN(CCC#N)c1ccc(/C=C(\C#N)c2ccccn2)cc1 | - | - | - | - | 24.7 | - | - | -
Cc1ccccc1NC(=O)c1c(C)[nH]c(=S)c(C#N)c1-c1ccc(Cl)cc1 | - | . | - | - | 30 | - | - | 22
CC(C)Nc1ccc(C(CC(N)=O)NC(=O)Cc2cccc3ccccc23)cc1[N+](=O)[O-] (configuration not stated) | - | - | - | - | 75 | . | 85 | 95
CCCCN(C=O)c1c(CC)nc2ccc(C(=O)N3CCN(S(=O)(=O)CC)CC3)cn12 | . | . | - | - | . | - | . | .
COc1ccc(/C=C2\SC(=S)N(NC(=O)c3ccncc3)C2=O)cc1OC | - | . | . | . | - | . | . | .
CCN(CC)c1ccc2cc(C(N)=O)c(=N)oc2c1 | - | . | - | - | 73 | . | 71 | 75

Screening data deposited in PubChem BioAssay by several laboratories.
